Laboratory results as given in ChEMBL document CHEMBL1141218, “Further structure-activity relationship studies of piperidine-based monoamine transporter inhibitors: effects of piperidine ring stereochemistry on potency. Identification of norepinephrine transporter selective ligands and broad-spectrum transporter inhibitors” (J Med Chem, 2005).

Tests used:
[1] = target: Norepinephrine transporter (Rattus norvegicus, UniProt Q9WTR4); assay: Ability to inhibit [3H]NE uptake through NET in rat synaptosomes; type: subcellular, Brain
Method in brief: (§1)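 Uptake inhibition values given as Ki. Each experiment tested six drug concentrations in triplicate, with two to four independent experiments per compound. Values are means ± SEM.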

[2] = target: Sodium-dependent serotonin transporter (Rattus norvegicus, UniProt P31652); assay: Ability to inhibit [3H]5-HT uptake through SERT in rat synaptosomes; type: subcellular, Brain; method in brief: as §1
[3] = target: Sodium-dependent dopamine transporter (Rattus norvegicus, UniProt P23977); assay: Ability to inhibit [3H]DA uptake through DAT in rat synaptosomes; type: subcellular, Brain; method in brief: as §1
[4] = target: Monoamine transporters; serotonin & dopamine (Rattus norvegicus) (UniProt P31652+P23977); assay: Selectivity towards rat SERT over DAT; type: protein assay
Chain of Monoamine transporters; serotonin & dopamine (Rattus norvegicus) (P23977 whole entry, looked up): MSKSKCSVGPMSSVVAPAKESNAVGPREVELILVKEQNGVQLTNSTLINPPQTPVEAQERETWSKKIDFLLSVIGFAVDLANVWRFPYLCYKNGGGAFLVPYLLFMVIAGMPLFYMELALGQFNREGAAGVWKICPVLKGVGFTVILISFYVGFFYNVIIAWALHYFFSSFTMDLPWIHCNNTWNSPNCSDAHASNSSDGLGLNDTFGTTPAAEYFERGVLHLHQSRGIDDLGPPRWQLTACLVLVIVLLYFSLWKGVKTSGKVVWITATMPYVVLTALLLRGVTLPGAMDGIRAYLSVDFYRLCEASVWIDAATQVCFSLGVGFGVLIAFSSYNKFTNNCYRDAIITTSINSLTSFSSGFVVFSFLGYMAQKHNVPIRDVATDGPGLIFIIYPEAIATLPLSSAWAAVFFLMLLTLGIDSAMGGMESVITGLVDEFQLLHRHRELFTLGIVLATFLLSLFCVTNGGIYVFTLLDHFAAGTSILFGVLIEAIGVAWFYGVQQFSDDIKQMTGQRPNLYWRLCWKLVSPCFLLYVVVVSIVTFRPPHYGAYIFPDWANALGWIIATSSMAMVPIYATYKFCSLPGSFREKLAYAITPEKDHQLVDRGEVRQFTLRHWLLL
Chain of Monoamine transporters; serotonin & dopamine (Rattus norvegicus) (P31652 whole entry, looked up): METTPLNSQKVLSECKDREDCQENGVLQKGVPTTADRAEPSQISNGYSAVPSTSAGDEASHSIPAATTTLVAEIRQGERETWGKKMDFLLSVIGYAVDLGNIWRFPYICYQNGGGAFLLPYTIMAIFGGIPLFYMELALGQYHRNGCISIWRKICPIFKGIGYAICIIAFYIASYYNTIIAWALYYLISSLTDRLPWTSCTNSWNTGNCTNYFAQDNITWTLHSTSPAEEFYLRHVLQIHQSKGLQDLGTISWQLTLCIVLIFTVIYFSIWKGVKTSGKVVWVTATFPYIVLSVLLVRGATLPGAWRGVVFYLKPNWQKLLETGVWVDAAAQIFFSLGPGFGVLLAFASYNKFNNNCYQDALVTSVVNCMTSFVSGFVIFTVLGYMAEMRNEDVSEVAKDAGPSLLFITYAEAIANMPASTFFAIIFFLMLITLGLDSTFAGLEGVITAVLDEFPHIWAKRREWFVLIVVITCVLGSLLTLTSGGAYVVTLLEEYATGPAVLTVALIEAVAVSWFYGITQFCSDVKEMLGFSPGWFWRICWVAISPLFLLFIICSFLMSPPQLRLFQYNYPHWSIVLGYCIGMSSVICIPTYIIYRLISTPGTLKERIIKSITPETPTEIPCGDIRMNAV

Chain of Sodium-dependent serotonin transporter (P31652 whole entry): as the sequence (P31652 whole entry, looked up) above
Chain of Sodium-dependent dopamine transporter (P23977 whole entry): as the sequence (P23977 whole entry, looked up) above
Chain of Norepinephrine transporter (Q9WTR4 whole entry): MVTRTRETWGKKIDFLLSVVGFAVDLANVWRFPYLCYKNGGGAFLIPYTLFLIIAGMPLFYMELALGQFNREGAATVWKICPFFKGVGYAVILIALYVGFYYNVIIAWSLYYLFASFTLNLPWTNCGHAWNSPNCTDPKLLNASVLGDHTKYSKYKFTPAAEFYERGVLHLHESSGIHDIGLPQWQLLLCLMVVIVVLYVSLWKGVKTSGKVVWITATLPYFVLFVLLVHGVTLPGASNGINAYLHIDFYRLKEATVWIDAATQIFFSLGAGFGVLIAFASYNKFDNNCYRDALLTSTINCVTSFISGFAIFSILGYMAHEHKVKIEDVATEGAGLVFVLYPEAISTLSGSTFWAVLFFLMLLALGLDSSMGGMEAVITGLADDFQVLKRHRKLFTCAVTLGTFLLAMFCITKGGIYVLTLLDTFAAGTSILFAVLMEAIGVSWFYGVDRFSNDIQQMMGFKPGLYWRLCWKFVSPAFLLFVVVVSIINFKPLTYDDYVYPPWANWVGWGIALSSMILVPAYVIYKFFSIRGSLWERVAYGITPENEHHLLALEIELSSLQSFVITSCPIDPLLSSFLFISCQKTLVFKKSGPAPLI

| SMILES | Ki [1] [nM] | Ki [2] [nM] | Ki [3] [nM] | Ratio Ki [4] |
| --- | --- | --- | --- | --- |
| COC(=O)CSC[C@H]1CN(C)CC[C@H]1c1ccc(Cl)cc1 | 98 | 403 | 598 | 0.67 |
| CN1CC[C@@H](c2ccc(Cl)cc2)[C@@H](CSCCOC(=O)c2ccccc2)C1 | 143 | 270 | 1470 | 0.18 |
| CN1CC[C@@H](c2ccc(Cl)cc2)[C@H](CSCC(N)=O)C1 | 53 | 545 | 1100 | 0.49 |
| COC(=O)CSC[C@@H]1CN(C)CC[C@H]1c1ccc(Cl)cc1 | 57 | 69 | 2620 | 0.03 |
| CC(C)NC(=O)CSC[C@@H]1CN(C)CC[C@H]1c1ccc(Cl)cc1 | 67 | 138 | 663 | 0.21 |
| CN1CC[C@@H](c2ccc(Cl)cc2)[C@@H](CSCC(=O)N(C)C)C1 | 47 | 173 | 176 | 0.98 |
| CC(=O)OCCSC[C@H]1CN(C)CC[C@H]1c1ccc(Cl)cc1 | 610 | 125 | 177 | 0.71 |
| CNC(=O)CSC[C@H]1CN(C)CC[C@H]1c1ccc(Cl)cc1 |  | 1770 | 215 |  |
| CC(=O)OCCSC[C@@H]1CN(C)CC[C@H]1c1ccc(Cl)cc1 | 52 | 130 | 536 | 0.24 |
| CN1CC[C@@H](c2ccc(Cl)cc2)[C@H](CSCC(=O)NCc2ccccc2)C1 | 32 | 753 | 1570 | 0.48 |
| CC(C)NC(=O)CSC[C@@H]1CN(C)CC[C@@H]1c1ccc(Cl)cc1 | 16 | 154 | 13 | 11.5 |
| CN1CC[C@@H](c2ccc(Cl)cc2)[C@@H](CSCC(=O)Nc2ccccc2)C1 | 1060 | 91 | 80 | 1.13 |
| CN1CC[C@@H](c2ccc(Cl)cc2)[C@@H](CSCC(=O)N2CCCCC2)C1 | 134 | 572 | > 3000 | < 0.19 |
| CN1CC[C@H](c2ccc(Cl)cc2)[C@H](CSCC(=O)NCc2ccccc2)C1 | 85 | 23 | 3.9 | 5.81 |
| CNC(=O)CSC[C@@H]1CN(C)CC[C@H]1c1ccc(Cl)cc1 |  | 116 | 164 |  |
| CN1CC[C@@H](c2ccc(Cl)cc2)[C@@H](CSCC(=O)NCc2ccccc2)C1 | 54 | 22 | 302 | 0.07 |
| CN1CC[C@H](c2ccc(Cl)cc2)[C@H](CSCCO)C1 | 26 | 185 | 37 | 5 |

| SMILES | Ki [1] [nM] | Ki [2] [nM] | Ki [3] [nM] | Ratio Ki [4] |
| --- | --- | --- | --- | --- |
| CN1CC[C@H](c2ccc(Cl)cc2)[C@H](CSCC(=O)N2CCCCC2)C1 | 13 | 42 | 34 | 1.22 |
| CN1CC[C@@H](c2ccc(Cl)cc2)[C@H](CSCC(=O)N(C)C)C1 | 218 | 186 | > 3000 | < 0.06 |
| CC(C)NC(=O)CSC[C@H]1CN(C)CC[C@H]1c1ccc(Cl)cc1 | 11 | 36 | 142 | 0.25 |
| CN1CC[C@@H](c2ccc(Cl)cc2)[C@H](CSCC(=O)NCCc2ccccc2)C1 | 178 | 68 | 23 | 2.97 |
| CC(=O)OCCSC[C@@H]1CN(C)CC[C@@H]1c1ccc(Cl)cc1 | 30 | 469 | 46 | 10.1 |
| CN1CC[C@H](c2ccc(Cl)cc2)[C@H](CSCC(=O)N(C)C)C1 | 63 | 8.8 | 17 | 0.53 |
| CN1CC[C@@H](c2ccc(Cl)cc2)[C@@H](CSCCO)C1 | > 3000 | 305 | 160 | 1.91 |
| COC(=O)CSC[C@@H]1CN(C)CC[C@@H]1c1ccc(Cl)cc1 | 22 | 182 | 38 | 4.88 |
| CN1CC[C@@H](c2ccc(Cl)cc2)[C@@H](CSCC(=O)NCCc2ccccc2)C1 | 100 | 121 | 112 | 1.08 |
| CN1CC[C@@H](c2ccc(Cl)cc2)[C@H](CSCCO)C1 | 123 | 129 | 185 | 0.69 |
| CNC(=O)CSC[C@@H]1CN(C)CC[C@@H]1c1ccc(Cl)cc1 |  | 347 | 311 |  |
| CN1CC[C@H](c2ccc(Cl)cc2)[C@H](CSCC(N)=O)C1 | 69 | 21 | 54 | 0.39 |
| CN1CC[C@@H](c2ccc(Cl)cc2)[C@H](CSCCOC(=O)c2ccccc2)C1 | 56 | 71 | 378 | 0.19 |
| CN1CC[C@@H](c2ccc(Cl)cc2)[C@H](CSCC(=O)N2CCCCC2)C1 | 82 | 190 | > 3000 | < 0.06 |
| CN1CC[C@@H](c2ccc(Cl)cc2)[C@@H](CSCC(=O)Nc2cccc3ccccc23)C1 | 101 | 108 | 102 | 1.06 |
| COC(=O)[C@H]1CN(C)CC[C@H]1c1ccc(Cl)cc1 | 415 | 56 | 1560 | 0.04 |
